Assay results: ChEMBL document CHEMBL2021791, “Synthesis, structure-activity relationships and biological evaluation of caudatin derivatives as novel anti-hepatitis B virus agents” (Bioorg Med Chem, 2012)
pIC50: −log10 of the molar value.

Legend:
Hepatitis B virus [1] = assay: Antiviral activity against Hepatitis B virus infected in human HepG2(2.2.15) cells assessed as suppression of HbeAg secretion by ELISA; type: functional, organism-based
[2] = Cytotoxicity against human HepG2(2.2.15) cells by MTT assay; type: cell-based; settings: HepG2(2.2.15) cells
Outline: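 HepG2 2.2.15 cells were exposed to compounds and viability was read by a modified MTT method. CC50 is the concentration giving 50% cytotoxicity. Values are means of at least two experiments.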

Hepatitis B virus [3] = assay: Antiviral activity against Hepatitis B virus infected in human HepG2(2.2.15) cells assessed as suppression of HBsAg secretion by ELISA; type: functional, organism-based
Hepatitis B virus [4] = assay: Antiviral activity against Hepatitis B virus infected in human HepG2(2.2.15) cells assessed as inhibition of viral DNA replication by RT-PCR analysis; type: functional, organism-based
Hepatitis B virus [5] = assay: Selectivity ratio of CC50 for human HepG2(2.2.15) cells to IC50 for Hepatitis B virus infected in human HepG2.2.15 cells assessed as suppression of HBsAg secretion; type: cell-based; settings: read-out: Ratio CC50/IC50
Outline: (§1)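 The selectivity index was calculated as CC50/IC50. CC50 is MTT cytotoxicity in HepG2 2.2.15 cells. No index was given where a value could not be obtained.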

Hepatitis B virus [6] = assay: Selectivity ratio of CC50 for human HepG2(2.2.15) cells to IC50 for Hepatitis B virus infected in human HepG2(2.2.15) cells assessed as inhibition of viral replication; type: cell-based; settings: read-out: Ratio CC50/IC50; outline: as §1

Compound | pIC50 (Hepatitis B virus [1]) | CC50 [2] [µM] | pIC50 (Hepatitis B virus [3]) | pIC50 (Hepatitis B virus [4]) | selectivity ratio (Hepatitis B virus [5]) | selectivity ratio (Hepatitis B virus [6])
CC(=O)[C@]1(O)CC[C@@]2(O)[C@]1(C)[C@H](OC(=O)/C=C(\C)C(C)C)C[C@@H]1[C@@]3(C)CC[C@H](OC(=O)CC#N)CC3=CC[C@]12O | < 3.79 | 122 | 4.00 | 5.14 | 1.2 | 10.5
CC(=O)[C@]1(OC(=O)CCCC(=O)O)CC[C@@]2(O)[C@]1(C)[C@H](OC(=O)/C=C(\C)C(C)C)C[C@@H]1[C@@]3(C)CC[C@H](OC(=O)CCCC(=O)O)CC3=CC[C@]12O | < 3.57 | > 268 | < 3.57 | < 3.57 | – | –
COP(=O)(OC)O[C@H]1CC[C@@]2(C)C(=CC[C@]3(O)[C@@H]2C[C@@H](OC(=O)/C=C(\C)C(C)C)[C@@]2(C)[C@]3(O)CC[C@@]2(O)C(C)=O)C1 | < 2.76 | 560 | < 2.76 | 3.98 | – | 5.3
CC(=O)[C@]1(O)CC[C@@]2(O)[C@]1(C)[C@H](OC(=O)/C=C(\C)C(C)C)C[C@@H]1[C@@]3(C)CC[C@H](OC(=O)CCCC(=O)O)CC3=CC[C@]12O | < 3.41 | 310 | < 3.41 | 3.54 | – | 1.1
CC(=O)[C@]1(O)CC[C@]23OC(C)(C)O[C@]24CC=C2C[C@@H](O)CC[C@]2(C)[C@H]4C[C@@H](OC(=O)/C=C(\C)C(C)C)[C@@]31C | < 2.77 | 512 | 3.77 | 3.66 | 3 | 2.3
COc1cc(C(=O)O[C@H]2CC[C@@]3(C)C(=CC[C@]4(O)[C@@H]3C[C@@H](OC(=O)/C=C(\C)C(C)C)[C@@]3(C)[C@]4(O)CC[C@@]3(O)C(C)=O)C2)on1 | < 2.93 | 133 | 3.70 | 4.77 | – | 7.8
CC(=O)[C@]1(O)CC[C@@]2(O)[C@]1(C)[C@H](OC(=O)/C=C(\C)C(C)C)C[C@@H]1[C@@]3(C)CC[C@H](OC(=O)CN(C)C)CC3=CC[C@]12O | < 3.13 | 50.5 | 4.06 | 4.86 | – | 3.6
CC(=O)[C@]1(O)CC[C@@]2(O)[C@]1(C)[C@H](OC(=O)/C=C(\C)C(C)C)C[C@@H]1[C@@]3(C)CC[C@H](OC(=O)c4cccnc4)CC3=CC[C@]12O | < 2.98 | 50.4 | 4.68 | 5.39 | 2.4 | 12.4
CC(=O)[C@]1(OC(=O)/C=C/c2ccccc2Cl)CC[C@@]2(O)[C@]1(C)[C@H](OC(=O)/C=C(\C)C(C)C)C[C@@H]1[C@@]3(C)CC[C@H](OC(=O)/C=C/c4ccccc4Cl)CC3=CC[C@]12O | < 3.59 | > 538 | 3.22 | < 3.83 | 1.6 | –
CC(=O)[C@]1(O)CC[C@@]2(O)[C@]1(C)[C@H](OC(=O)/C=C(\C)C(C)C)C[C@@H]1[C@@]3(C)CC[C@H](OP(=O)(Oc4ccccc4)Oc4ccccc4)CC3=CC[C@]12O | < 2.71 | > 1940 | < 2.71 | < 3.31 | – | –
CC(=O)[C@]1(O)CC[C@@]2(O)[C@]1(C)[C@H](OC(=O)/C=C(\C)C(C)C)C[C@@H]1[C@@]3(C)CC[C@H](OC(=O)c4ccnn4C)CC3=CC[C@]12O | < 3.14 | 10.1 | 4.84 | 5.55 | – | 3.6
COC(=O)COCC(=O)O[C@H]1CC[C@@]2(C)C(=CC[C@]3(O)[C@@H]2C[C@@H](OC(=O)/C=C(\C)C(C)C)[C@@]2(C)[C@]3(O)CC[C@@]2(O)C(C)=O)C1 | 4.10 | 25.3 | 4.29 | < 3.98 | – | –
CC(=O)[C@]1(OC(=O)/C=C/c2cc(F)cc(F)c2)CC[C@@]2(O)[C@]1(C)[C@H](OC(=O)/C=C(\C)C(C)C)C[C@@H]1[C@@]3(C)CC[C@H](OC(=O)/C=C/c4cc(F)cc(F)c4)CC3=CC[C@]12O | < 2.80 | > 1580 | < 2.80 | 3.74 | – | > 8.7
CC(=O)N1CCC[C@H]1C(=O)O[C@H]1CC[C@@]2(C)C(=CC[C@]3(O)[C@@H]2C[C@@H](OC(=O)/C=C(\C)C(C)C)[C@@]2(C)[C@]3(O)CC[C@@]2(O)C(C)=O)C1 | < 3.20 | 106 | 4.15 | 4.18 | 1.5 | 1.6
CC(=O)[C@]1(O)CC[C@@]2(O)[C@]1(C)[C@H](OC(=O)/C=C(\C)C(C)C)C[C@@H]1[C@@]3(C)CC[C@H](OC(=O)c4ccc(F)nc4)CC3=CC[C@]12O | < 3.16 | 14.3 | 4.81 | 5.30 | – | 2.9
CC(=O)[C@]1(OC(=O)CCN2C(=O)c3ccccc3C2=O)CC[C@@]2(O)[C@]1(C)[C@H](OC(=O)/C=C(\C)C(C)C)C[C@@H]1[C@@]3(C)CC[C@H](OC(=O)CCN4C(=O)c5ccccc5C4=O)CC3=CC[C@]12O | < 3.09 | > 809 | < 3.09 | < 3.69 | – | –
CC(=O)[C@]1(O)CC[C@@]2(O)[C@]1(C)[C@H](OC(=O)/C=C(\C)C(C)C)C[C@@H]1[C@@]3(C)CCC(=O)CC3=CC(=O)[C@]12O | < 2.79 | 155 | 3.69 | 3.95 | – | 1.4
CC(=O)[C@]1(O)CC[C@@]2(O)[C@]1(C)[C@H](OC(=O)/C=C(\C)C(C)C)C[C@@H]1[C@@]3(C)CC[C@H](OC(=O)c4ccc(Br)cn4)CC3=CC[C@]12O | < 3.20 | 48.4 | 4.12 | 4.90 | – | 3.9
COCC(=O)O[C@H]1CC[C@@]2(C)C(=CC[C@]3(O)[C@@H]2C[C@@H](OC(=O)/C=C(\C)C(C)C)[C@@]2(C)[C@]3(O)CC[C@@]2(O)C(C)=O)C1 | < 3.08 | 102 | 4.15 | 3.98 | 1.4 | –
CC(=O)[C@]1(O)CC[C@@]2(O)[C@]1(C)[C@H](OC(=O)/C=C(\C)C(C)C)C[C@@H]1[C@@]3(C)CC[C@H](OC(=O)CO)CC3=CC[C@]12O | 3.83 | 136 | 3.72 | 3.66 | – | –
C/C(=C\C(=O)O[C@@H]1C[C@@H]2[C@@]3(C)CC[C@H](O)CC3=CC[C@@]2(O)[C@@]2(O)CC[C@@](O)(C(C)O)[C@@]12C)C(C)C (some centres not stated) | < 2.98 | 217 | 3.51 | 3.76 | – | 1.3
CC(=O)[C@]1(O)CC[C@@]2(O)[C@]1(C)[C@H](OC(=O)/C=C(\C)C(C)C)C[C@@H]1[C@@]3(C)CC[C@H](OC(=O)Cc4ccncc4)CC3=CC[C@]12O | < 4.48 | 39.9 | 4.71 | < 3.38 | – | –
CC(=O)[C@]1(OC(=O)CCC(=O)O)CC[C@@]2(O)[C@]1(C)[C@H](OC(=O)/C=C(\C)C(C)C)C[C@@H]1[C@@]3(C)CC[C@H](OC(=O)CCC(=O)O)CC3=CC[C@]12O | < 3.02 | 483 | 3.18 | < 3.62 | – | –
